According to ChEMBL document CHEMBL3414459, “Phenolic thio- and selenosemicarbazones as multi-target drugs” (Eur J Med Chem, 2015):
Activity calls are given as the source filed them. The rule behind the calls is not given here.

test system: A549; assay: Antiproliferative activity against human A549 cells after 48 hrs by sulforhodamine B assay; format: functional; conditions: A549, 48 h
How it was run: (§1)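 Exponentially growing cells trypsinized into penicillin/streptomycin medium, >97% viable by trypan blue. Seeded per well: 10,000 (A549, HBL-100, HeLa, SW1573), 15,000 (T-47D), 20,000 (WiDr). Treatment began day 1, DMSO stocks 40 mM, 0.25% DMSO as control, triplicate, 48 h. Cells fixed with cold TCA 60 min at 4 °C, SRB stained, OD492 read, medium background subtracted.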

SMILES | GI50 [µM]
O=Cc1ccc(O)cc1 [4-HYDROXYBENZALDEHYDE] | > 100
Oc1cc(/C=N/NC(=S)Nc2ccccc2)cc(O)c1O | 9.3
O=Cc1ccc(O)c(O)c1 [PROTOCATECHUALDEHYDE] | 42
Oc1cc(/C=N/NC(=[Se])Nc2cccc3ccccc23)cc(O)c1O | 1.7
O=Cc1cc(O)c(O)cc1O | > 100
O=Cc1cc(O)c(O)c(O)c1 | 7.3

test system: not listed separately; assay: Antioxidant activity assessed as H2O2 scavenging activity at 100 uM incubated for 20 mins by phenol red based assay; format: physicochemical; conditions: not given
How it was run: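 Compound at 100 µM final, or DMSO control, in 0.1 M phosphate buffer pH 7.4 with H2O2 and 0.1 M NaCl, incubated in the dark at 37 °C for 20 min. Phenol red (0.2 mg/mL) and horseradish peroxidase (0.1 mg/mL) added, 15 min at 37 °C. NaOH added, 10 min at rt, A610 read. % reduction = (A_control − A_sample)/A_control × 100.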

SMILES | inhibition (INH)
O=Cc1ccc(O)cc1 [4-HYDROXYBENZALDEHYDE] | Not Active
Oc1cc(/C=N/NC(=S)Nc2ccccc2)cc(O)c1O | 80%
NNC(=[Se])Nc1cccc2ccccc12 | 56.9%
O=Cc1ccc(O)c(O)c1 [PROTOCATECHUALDEHYDE] | 78.3%
Oc1cc(/C=N/NC(=[Se])Nc2cccc3ccccc23)cc(O)c1O | 38.1%
O=Cc1cc(O)c(O)cc1O | 80.3%
O=Cc1cc(O)c(O)c(O)c1 | 79.1%

test system: SW1573; assay: Antiproliferative activity against human SW1573 cells after 48 hrs by sulforhodamine B assay; format: functional; conditions: SW1573, 48 h; how it was run: as §1

SMILES | GI50 [µM]
O=Cc1ccc(O)cc1 [4-HYDROXYBENZALDEHYDE] | > 100
Oc1cc(/C=N/NC(=S)Nc2ccccc2)cc(O)c1O | 49
O=Cc1ccc(O)c(O)c1 [PROTOCATECHUALDEHYDE] | 54
O=c1[nH]cc(F)c(=O)[nH]1 [FLUOROURACIL] | 4.3
Oc1cc(/C=N/NC(=[Se])Nc2cccc3ccccc23)cc(O)c1O | 2.9
O=Cc1cc(O)c(O)cc1O | > 100
O=Cc1cc(O)c(O)c(O)c1 | 38

target: not listed separately; assay: Inhibition of baker's yeast alpha-glucosidase using p-nitrophenyl-alpha-D-glucopyranoside substrate assessed as inhibition constant for enzyme-compound binding by measuring reduction in p-nitrophenolate formation; set-up: species or system Saccharomyces cerevisiae; conditions: not given
How it was run: (§2)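 Same α-glucosidase conditions: pH 6.8 phosphate buffer, 25 °C, A400 for p-nitrophenolate, 5% DMSO. Done for inhibitors exceeding 50% inhibition at 500 µM. Rates measured at 5 substrate concentrations from 0.25 to 4.0 K_m, each at a fixed inhibitor concentration, using 2–3 inhibitor concentrations. Lineweaver–Burk double reciprocal plots gave the inhibition mode and constants K_ia (E) and K_ib (ES).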

SMILES | Ki [µM]
Oc1cc(/C=N/NC(=S)Nc2ccccc2)cc(O)c1O | 297
Oc1cc(/C=N/NC(=[Se])Nc2cccc3ccccc23)cc(O)c1O | 154

test system: not listed separately; assay: Antioxidant activity assessed as inhibition of the lipid peroxidation at 0.74 mM incubated for 24 hrs by ferric thiocyanate method; format: physicochemical; conditions: 740 µM
How it was run: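 Ferric thiocyanate method at 0.74 mM. 10.0 mM DMSO stock combined with methanolic linoleic acid in 0.2 M phosphate buffer pH 7.0. AAPH added, then 24 h at 50 °C in the dark; DMSO served as control. An aliquot was diluted in H2O–DMSO with NH4SCN and FeCl2 in HCl. After 3 min at rt, A546 read. % inhibition relative to control.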

SMILES | inhibition (INH)
O=Cc1ccc(O)cc1 [4-HYDROXYBENZALDEHYDE] | Not Active
Oc1cc(/C=N/NC(=S)Nc2ccccc2)cc(O)c1O | 59.9%
NNC(=[Se])Nc1cccc2ccccc12 | 21.9%
O=Cc1ccc(O)c(O)c1 [PROTOCATECHUALDEHYDE] | 35.7%
Oc1cc(/C=N/NC(=[Se])Nc2cccc3ccccc23)cc(O)c1O | 24.3%
O=Cc1cc(O)c(O)cc1O | 56.1%
O=Cc1cc(O)c(O)c(O)c1 | Not Active

test system: not listed separately; assay: Antiproliferative activity against human HBL100 cells after 48 hrs by sulforhodamine B assay; format: functional; conditions: HBL-100, 48 h; how it was run: as §1

SMILES | GI50 [µM]
O=Cc1ccc(O)cc1 [4-HYDROXYBENZALDEHYDE] | > 100
Oc1cc(/C=N/NC(=S)Nc2ccccc2)cc(O)c1O | 71
O=Cc1ccc(O)c(O)c1 [PROTOCATECHUALDEHYDE] | > 100
O=c1[nH]cc(F)c(=O)[nH]1 [FLUOROURACIL] | 5.5
Oc1cc(/C=N/NC(=[Se])Nc2cccc3ccccc23)cc(O)c1O | 2.4
O=Cc1cc(O)c(O)cc1O | > 100
O=Cc1cc(O)c(O)c(O)c1 | 72

test system: not listed separately; assay: Pro-oxidant activity assessed as hydroxyl radical generation through deoxyribose degradation by measuring change in absorbance at 0.83 mM by TBARS based spectrophotometry; format: ADME; conditions: 830 µM
How it was run: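 Modified Halliwell deoxyribose assay with the compound at the stated concentration in 0.1 M phosphate buffer pH 7.4, with 2-deoxyribose, H2O2, and FeCl3 premixed with EDTA. Heated 1 h at 37 °C, then TBA in NaOH and trichloroacetic acid added and heated 15 min at 100 °C. Cooled, A532 read; DMSO as control. Repeated without deoxyribose to account for TBARS interference.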

SMILES | Activity
NNC(=[Se])Nc1cccc2ccccc12 | 0.064
Oc1cc(/C=N/NC(=[Se])Nc2cccc3ccccc23)cc(O)c1O | 0.067

test system: not listed separately; assay: Inhibition of baker's yeast alpha-glucosidase using p-nitrophenyl-alpha-D-glucopyranoside substrate assessed as reduction in p-nitrophenolate formation at 500 uM; conditions: Saccharomyces bayanus
How it was run: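 α-Glucosidase in 0.1 M phosphate buffer pH 6.8 with p-nitrophenyl-α-D-glucopyranoside at K_M (250 µM; K_M 0.25 mM). Inhibitor at 500 µM final or DMSO, DMSO 5% v/v.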

SMILES | inhibition
O=Cc1ccc(O)cc1 [4-HYDROXYBENZALDEHYDE] | inactive
Oc1cc(/C=N/NC(=S)Nc2ccccc2)cc(O)c1O | 70%
NNC(=[Se])Nc1cccc2ccccc12 | 14%
O=Cc1ccc(O)c(O)c1 [PROTOCATECHUALDEHYDE] | inactive
Oc1cc(/C=N/NC(=[Se])Nc2cccc3ccccc23)cc(O)c1O | 98%
O=Cc1cc(O)c(O)cc1O | inactive
O=Cc1cc(O)c(O)c(O)c1 | inactive

test system: not listed separately; assay: Mixed inhibition of baker's yeast alpha-glucosidase using p-nitrophenyl-alpha-D-glucopyranoside substrate assessed as reduction in p-nitrophenolate formation by Lineweaver-Burk plot; conditions: Saccharomyces bayanus; how it was run: as §2

SMILES | inhibition
Oc1cc(/C=N/NC(=S)Nc2ccccc2)cc(O)c1O | Active
Oc1cc(/C=N/NC(=[Se])Nc2cccc3ccccc23)cc(O)c1O | Active

test system: HeLa; assay: Antiproliferative activity against human HeLa cells after 48 hrs by sulforhodamine B assay; format: functional; conditions: not given; how it was run: as §1

SMILES | GI50 [µM]
O=Cc1ccc(O)cc1 [4-HYDROXYBENZALDEHYDE] | > 100
Oc1cc(/C=N/NC(=S)Nc2ccccc2)cc(O)c1O | 32
O=Cc1ccc(O)c(O)c1 [PROTOCATECHUALDEHYDE] | 49
O=c1[nH]cc(F)c(=O)[nH]1 [FLUOROURACIL] | 15
Oc1cc(/C=N/NC(=[Se])Nc2cccc3ccccc23)cc(O)c1O | 2.3
O=Cc1cc(O)c(O)cc1O | > 100
O=Cc1cc(O)c(O)c(O)c1 | 16

test system: not listed separately; assay: Antioxidant activity assessed as DPPH free radical scavenging activity incubated for 30 mins; format: physicochemical; conditions: not given
How it was run: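 DPPH in HPLC-grade solvent mixed with compound in DMSO at 7 concentrations, or with DMSO alone as control. Kept in the dark at rt for 30 min, then A515 read against a blank. % DPPH remaining = A_sample/A_control × 100, plotted against concentration; EC50 taken from the straight line. Triplicate.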

SMILES | EC50 [µM]
O=Cc1ccc(O)cc1 [4-HYDROXYBENZALDEHYDE] | > 250
Oc1cc(/C=N/NC(=S)Nc2ccccc2)cc(O)c1O | 7
NNC(=[Se])Nc1cccc2ccccc12 | 6.65
O=Cc1ccc(O)c(O)c1 [PROTOCATECHUALDEHYDE] | 6.57
Oc1cc(/C=N/NC(=[Se])Nc2cccc3ccccc23)cc(O)c1O | 8.87
OCCc1ccc(O)c(O)c1 [HYDROXYTYROSOL] | 13.8
O=Cc1cc(O)c(O)cc1O | 5.97
O=Cc1cc(O)c(O)c(O)c1 | 15.3

test system: WiDr; assay: Antiproliferative activity against human WiDr cells after 48 hrs by sulforhodamine B assay; format: functional; conditions: not given; how it was run: as §1

SMILES | GI50 [µM]
O=Cc1ccc(O)cc1 [4-HYDROXYBENZALDEHYDE] | > 100
Oc1cc(/C=N/NC(=S)Nc2ccccc2)cc(O)c1O | > 100
O=Cc1ccc(O)c(O)c1 [PROTOCATECHUALDEHYDE] | > 100
O=c1[nH]cc(F)c(=O)[nH]1 [FLUOROURACIL] | 49
Oc1cc(/C=N/NC(=[Se])Nc2cccc3ccccc23)cc(O)c1O | 3.6
O=Cc1cc(O)c(O)cc1O | > 100
O=Cc1cc(O)c(O)c(O)c1 | 39

test system: T47D; assay: Antiproliferative activity against human T47D cells after 48 hrs by sulforhodamine B assay; format: functional; conditions: not given; how it was run: as §1

SMILES | GI50 [µM]
O=Cc1ccc(O)cc1 [4-HYDROXYBENZALDEHYDE] | > 100
Oc1cc(/C=N/NC(=S)Nc2ccccc2)cc(O)c1O | 61
O=Cc1ccc(O)c(O)c1 [PROTOCATECHUALDEHYDE] | > 100
O=c1[nH]cc(F)c(=O)[nH]1 [FLUOROURACIL] | 47
Oc1cc(/C=N/NC(=[Se])Nc2cccc3ccccc23)cc(O)c1O | 2.7
O=Cc1cc(O)c(O)cc1O | > 100
O=Cc1cc(O)c(O)c(O)c1 | 43

target: not listed separately; assay: Inhibition of baker's yeast alpha-glucosidase using p-nitrophenyl-alpha-D-glucopyranoside substrate assessed as inhibition constant for enzyme-substrate-compound binding by measuring reduction in p-nitrophenolate formation; conditions: not given; how it was run: as §2

SMILES | Ki [µM]
Oc1cc(/C=N/NC(=S)Nc2ccccc2)cc(O)c1O | 86.2
Oc1cc(/C=N/NC(=[Se])Nc2cccc3ccccc23)cc(O)c1O | 70.3

test system: not listed separately; assay: Potency index, ratio of IC50 for hydroxytyrosol to IC50 for test compound for antioxidant activity assessed as DPPH free radical scavenging activity incubated for 30 mins; conditions: not given

SMILES | Ratio IC50
Oc1cc(/C=N/NC(=S)Nc2ccccc2)cc(O)c1O | < 3
NNC(=[Se])Nc1cccc2ccccc12 | < 3
